We go through four compounds from ChEMBL document CHEMBL3217529, “Carbocyclic 5'-nor "reverse" fleximers. Design, synthesis, and preliminary biological activity” (Medchemcomm, 2011).

The test system of data set [1] is Respiratory syncytial virus. The experiment in a line: Antiviral activity against Respiratory syncytial virus infected in human HeLa cells assessed as inhibition of virus-induced cytopathicity. It is filed as functional, organism-based. (Cytopathic effects are the visible damage that an infection or toxin causes in cultured cells.)
For another data set, the system named is Human alphaherpesvirus 2. The data set is described as follows: Antiviral activity against Herpes simplex virus type 2 G infected in human HEL cells assessed as inhibition of virus-induced cytopathicity. It is filed as functional, organism-based. Particulars: Human alphaherpesvirus 2, strain G.
Data set [2] deals with Human immunodeficiency virus 2. The data set is described as follows: Antiviral activity against HIV-2 ROD infected in human CEM cells assessed as inhibition of virus-induced giant cell formation after 4 days by microscopic analysis. It is filed as functional, organism-based. As to conditions: Human immunodeficiency virus 2, ISOLATE ROD, CCRF-CEM, 96 h. The procedure, abridged: (§1)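 CEM cells (~3 × 10^5 cells per cm3) were infected with 100 CCID50 of virus per mL and seeded into wells containing compound dilutions. After 4 days at 37 °C, giant cell formation was examined microscopically.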

A further data set has as its system Human respirovirus 3. The data set is described as follows: Antiviral activity against Parainfluenza virus 3 infected in African green monkey Vero cells assessed as inhibition of virus-induced cytopathicity. It is filed as functional, organism-based. As to conditions: Human respirovirus 3, Vero. The gist of the method: (§2)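 Confluent cell monolayers in 96-well plates inoculated with 100 CCID50 of virus alongside 5-fold serial dilutions of compound. Cytopathicity scored once it was complete in untreated infected controls.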

Data set [3] is described as follows: Cytotoxicity against human HeLa cells assessed as concentration required to cause microscopically visible alternation of cell morphology. It is filed as cell-based. The procedure, abridged:
(§3)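 Confluent cultures (MDCK nearly confluent) exposed to 5-fold serial compound dilutions alongside the antiviral assays. MCC is the lowest concentration producing a microscopically visible change in cell morphology.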

For data set [4], the system named is Human immunodeficiency virus 1. The experiment in a line: Antiviral activity against HIV-1 3B infected in human CEM cells assessed as inhibition of virus-induced giant cell formation after 4 days by microscopic analysis. As to conditions: Human immunodeficiency virus 1, 3B, CCRF-CEM, 96 h. It is filed as functional, organism-based. The procedure, abridged: as §1

For data set [5], the system named is Human betaherpesvirus 5. The data set is described as follows: Antiviral activity against human cytomegalovirus AD169 infected in human HEL cells assessed as inhibition of virus-induced cytopathicity after 7 days by Giemsa staining-based microscopic analysis. It is filed as functional, organism-based. Particulars: Human betaherpesvirus 5, AD169, HEL, 168 h. The gist of the method:
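Confluent HEL fibroblasts infected with HCMV AD-169 or Davis at 100 PFU/well for 2 h, then residual virus removed. Medium with graded compound concentrations added, in duplicate. After 7 days at 37 °C, cells ethanol-fixed and Giemsa-stained, and cytopathogenicity read microscopically. EC50 taken from plots of % cytopathogenicity versus concentration.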

Data set [6] has as its system Human alphaherpesvirus 1. The experiment in a line: Antiviral activity against thymidine kinase-deficient Herpes simplex virus type 1 infected in human HEL cells assessed as inhibition of virus-induced cytopathicity. It is filed as functional, organism-based. As to conditions: Human alphaherpesvirus 1, HEL.
Another data set concerns Influenza B virus. The data set is described as follows: Antiviral activity against Influenza B virus infected in MDCK cells assessed as inhibition of virus-induced cytopathicity. It is filed as functional, organism-based.
In data set [7] the test system is Vesicular stomatitis virus. The experiment in a line: Antiviral activity against Vesicular stomatitis virus infected in human HEL cells assessed as inhibition of virus-induced cytopathicity. It is filed as functional, organism-based.
Data set [8] concerns Vesicular stomatitis virus. The data set is described as follows: Antiviral activity against Vesicular stomatitis virus infected in human HeLa cells assessed as inhibition of virus-induced cytopathicity. It is filed as functional, organism-based.
Data set [9] in a line: Cytotoxicity against MDCK cells assessed as concentration required to cause microscopically visible alternation of cell morphology. It is filed as cell-based, Canis lupus familiaris. As to conditions: dog. The gist of the method:
as §3

The test system of data set [10] is Coxsackievirus B4. The experiment in a line: Antiviral activity against Coxsackievirus B4 infected in human HeLa cells assessed as inhibition of virus-induced cytopathicity. As to conditions: Enterovirus B. It is filed as functional, organism-based. The gist of the method:
as §2

Data set [11] relates to Human alphaherpesvirus 1. The data set is described as follows: Antiviral activity against Herpes simplex virus type 1 KOS infected in human HEL cells assessed as inhibition of virus-induced cytopathicity. It is filed as functional, organism-based. As to conditions: Human alphaherpesvirus 1, KOS.
For data set [12], the system named is Human betaherpesvirus 5. The data set is described as follows: Antiviral activity against human cytomegalovirus Davis infected in human HEL cells assessed as inhibition of virus-induced cytopathicity after 7 days by Giemsa staining-based microscopic analysis. It is filed as functional, organism-based. Particulars: Human betaherpesvirus 5, Davis, 168 h. The procedure, abridged:
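Confluent HEL fibroblasts were infected with 100 PFU per well. After 2 h, residual virus was removed and compound-containing medium was added, in duplicate. At 7 days at 37 °C, cells were ethanol-fixed and Giemsa-stained, and cytopathogenicity was assessed microscopically.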

Data set [13] is described as follows: Cytotoxicity against human HEL cells assessed as concentration required to cause microscopically visible alternation of cell morphology. It is filed as cell-based. The procedure, abridged:
as §3

The test system of data set [14] is Coxsackievirus B4. The experiment in a line: Antiviral activity against Coxsackievirus B4 infected in African green monkey Vero cells assessed as inhibition of virus-induced cytopathicity. Particulars: Enterovirus B. It is filed as functional, organism-based.
A further data set has as its system Punta Toro virus. The experiment in a line: Antiviral activity against Punta Toro virus infected in African green monkey Vero cells assessed as inhibition of virus-induced cytopathicity. It is filed as functional, organism-based.
Another data set deals with Influenza A virus H3N2. The experiment in a line: Antiviral activity against Influenza A virus H3N2 infected in MDCK cells assessed as inhibition of virus-induced cytopathicity. It is filed as functional, organism-based.
In data set [15] the test system is Mammalian orthoreovirus 1. The experiment in a line: Antiviral activity against Reovirus 1 infected in African green monkey Vero cells assessed as inhibition of virus-induced cytopathicity. It is filed as functional, cell-based. As to conditions: Mammalian orthoreovirus 1, Vero.
A further data set concerns Sindbis virus. The data set is described as follows: Antiviral activity against Sindbis virus infected in African green monkey Vero cells assessed as inhibition of virus-induced cytopathicity. It is filed as functional, organism-based.
Data set [16] can be described thus: Cytotoxicity against African green monkey Vero cells assessed as concentration required to cause microscopically visible alternation of cell morphology. It is filed as cell-based. Particulars: chlorocebus sabaeus. The gist of the method: as §3
For another data set, the system named is Influenza A virus. The experiment in a line: Antiviral activity against Influenza A virus H1N1 infected in MDCK cells assessed as inhibition of virus-induced cytopathicity. It is filed as functional, organism-based.
The subject of data set [17] is Human alphaherpesvirus 3. The data set is described as follows: Antiviral activity against thymidine kinase-deficient Varicella-zoster virus 07-1 infected in human HEL cells assessed as reduction of viral plaque formation after 5 days. It is filed as functional, organism-based. Particulars: Human alphaherpesvirus 3, 07-1, HEL, 120 h. The procedure, abridged:
(§4)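 Confluent HEL cells were inoculated with 20 PFU per well. After 2 h, residual virus was removed and compound dilutions were added, in duplicate.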

In a further data set the test system is Vaccinia virus. The experiment in a line: Antiviral activity against Vaccinia virus infected in human HEL cells assessed as inhibition of virus-induced cytopathicity. It is filed as functional, organism-based. Particulars: Orthopoxvirus vaccinia.
Data set [18] has as its system Human alphaherpesvirus 3. The data set is described as follows: Antiviral activity against wild type Varicella-zoster virus Oka infected in human HEL cells assessed as reduction of viral plaque formation after 5 days. It is filed as functional, organism-based. As to conditions: Human alphaherpesvirus 3, strain Oka vaccine, 120 h. The procedure, abridged:
as §4

Bounds are passed on as bounds.

Usually EC50 stands for the concentration giving half of the maximal effect. On to `O=c1[nH]c(=O)n(C2C=CC(O)C2)cc1-c1cccs1` (stereo unspecified), for which the EC50 in [1] is over 4 µM; with Human alphaherpesvirus 2, over 4 µM; in data set [2] it was over 2 µM; with Human respirovirus 3 it was over 4 µM; in data set [4], over 2 µM; in the data set on Human betaherpesvirus 5 [5], 1.8 µM. Moreover, the EC50 in the data set with Human alphaherpesvirus 1 [6] is over 4 µM; in the data set on Influenza B virus it was over 0.8 µM; in data set [7] it was over 4 µM; in [8], 4 µM; in the data set with Coxsackievirus B4 [10] it was over 4 µM; in the data set on Human alphaherpesvirus 1 [11] it was over 4 µM. For the same compound, the EC50 in the data set on Human betaherpesvirus 5 [12] is 1.8 µM; with Coxsackievirus B4 [14], over 4 µM; with Punta Toro virus it was over 4 µM; with Influenza A virus H3N2 it was over 0.8 µM; in data set [15] it was over 4 µM; in the data set on Sindbis virus it was over 4 µM. The EC50 in the data set with Influenza A virus was over 0.8 µM; in the data set with Human alphaherpesvirus 3 [17], 1.6 µM; in the data set with Vaccinia virus, over 4 µM; in the data set with Human alphaherpesvirus 3 [18] it was 1.6 µM. Besides, the MCC in [3] is 20 µM; in [9] it was 4 µM; in data set [13], at least 4 µM; in [16], 20 µM.
For `O=c1[nH]c(=O)n(C2C=CC(O)C2)cc1-c1ccco1` (stereo unspecified), the EC50 (in [1]; in the data set on Human alphaherpesvirus 2; in data set [2]; with Human respirovirus 3; in [4]; with Human alphaherpesvirus 1 [6]) was over 100 µM throughout. The EC50 was over 100 µM in data set [7]; over 100 µM in data set [8]; over 100 µM with Coxsackievirus B4 [10]; over 100 µM in the data set with Human alphaherpesvirus 1 [11]; over 100 µM with Coxsackievirus B4 [14]; 20 µM in the data set with Punta Toro virus. For the same compound, the EC50 in data set [15] is 100 µM; in the data set with Vaccinia virus, over 100 µM. Also, the MCC in data set [3], in data set [13] and in data set [16] was over 100 µM each time.
On to `O=c1[nH]c(=O)n(C2C=CC(O)C2)cc1-c1cncs1` (stereo unspecified), for which the EC50 in data set [1] was over 100 µM; in the data set with Human alphaherpesvirus 2 it was over 100 µM; in [2], over 50 µM; in the data set on Human respirovirus 3, over 100 µM; in [4], over 50 µM; in the data set with Human betaherpesvirus 5 [5] it was over 20 µM. The EC50 was over 100 µM in the data set with Human alphaherpesvirus 1 [6]; over 20 µM in the data set on Influenza B virus; over 100 µM in [7]; over 100 µM in data set [8]; over 100 µM with Coxsackievirus B4 [10]; over 100 µM in the data set on Human alphaherpesvirus 1 [11]. The concentration giving a half-maximal response (EC50) is over 20 µM in the data set on Human betaherpesvirus 5 [12]; over 100 µM in the data set with Coxsackievirus B4 [14]; over 100 µM with Punta Toro virus; over 20 µM in the data set with Influenza A virus H3N2; over 100 µM in [15]; over 100 µM in the data set with Sindbis virus. Also, the EC50 in the data set with Influenza A virus was over 20 µM; with Human alphaherpesvirus 3 [17], 47 µM; with Vaccinia virus, over 100 µM; in the data set with Human alphaherpesvirus 3 [18] it was 47 µM. The MCC was over 100 µM in [3], 100 µM in data set [9], at least 100 µM in [13] and over 100 µM in data set [16].
With `NC(=O)c1ncn([C@@H]2O[C@H](CO)[C@@H](O)[C@H]2O)n1` [RIBAVIRIN], the 50% effective concentration (EC50) with Human alphaherpesvirus 2 was over 250 µM; in data set [2], over 50 µM; in data set [4] it was over 50 µM; in the data set on Human alphaherpesvirus 1 [11] it was over 250 µM; in the data set on Coxsackievirus B4 [14] it was over 250 µM; in data set [15] it was over 250 µM. Moreover, the EC50 in the data set on Sindbis virus and in the data set with Vaccinia virus was over 250 µM each time. Also, the MCC in data set [3] is over 250 µM; in [9], over 100 µM; in data set [13], over 250 µM; in [16], over 250 µM.
